Bioassay records deposited in PubChem by The Scripps Research Institute Molecular Screening Center.
The list is not random: actives were taken first. Their share in the collection is about 1.4%.
bovine MsrA act: activates bovine MsrA enzyme. purified bovine MsrA, absorbance read-out. activation, % at 10.6 µM. 360,000 compounds, 0.3% hits; in the data active means activation above about 7.5%;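 further: 0% = vehicle and 100% = reference activator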
ASAP1 GAP inh: ASAP1 ArfGAP inhibition | Q9ULH1 | ASAP1-stimulated ARF1 GTP hydrolysis, GDP FP detection | inhibition, % at 16.5 µM | 360,000 compounds, 0.19% hits | AID 624377; in the data active means inhibition above about 25%;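 further: 0% = vehicle with enzyme and substrate and 100% = no enzyme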
MsrA inh: inhibits bovine methionine sulfoxide reductase A. purified bovine MsrA, absorbance read-out. inhibition, % at 15.5 µM. 360,000 compounds, 0.75% hits;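 further: 0% = vehicle wells with enzyme and 100% = reference inhibitor wells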
ARFGAP1 inhibitor: inhibits rat ARF GTPase activating protein 1 | Arfgap1-stimulated ARF1 GTP hydrolysis, GDP FP detection | inhibition, % at 16.5 µM | 360,000 compounds, 0.26% hits | AID 651572 | Q62848;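 active means inhibition above a per-plate limit, mean inhibition of low control wells plus 3 SD, cut at about 25% in these data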;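 further: 0% = DMSO wells with enzyme and 100% = wells lacking Arfgap1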
Target sequence (Q62848 1-136 limits assumed): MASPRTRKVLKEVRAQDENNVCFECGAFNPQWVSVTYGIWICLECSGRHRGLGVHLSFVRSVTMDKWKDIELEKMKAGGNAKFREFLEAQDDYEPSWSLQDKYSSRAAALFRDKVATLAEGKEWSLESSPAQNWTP
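material = rat Arfgap1 catalytic domain, aa 1-136 | also added = human ARF1(Δ1-17)-GTP substrate | compound dosing = one concentration, 16.5 µM, DMSO 1.26% | times = GTP hydrolysis reaction 2 h at 25 °C | measured by = FP, GDP Alexa 633 tracer displaced from anti-GDP antibody, 620/688 nm | evaluation = percent inhibition of Arfgap1-stimulated GTP hydrolysis | replication = single well per compound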
MsrA conf: bovine MsrA inhibition, confirmed; shares compounds with MsrA inh; purified bovine MsrA, absorbance read-out; inhibition, % at 15.5 µM; 2,300 compounds, 41% hits; AID 651822;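 further: coupled to thioredoxin reductase with NADPH and selenocystamine and DMSO as substrate; 0% = vehicle only and 100% = full effect of reference inhibitor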
* marks the source's active call; other numbers are inactive results; x = no result shown. Unless noted, no stated cut-off is given here; in the data, active means inhibition above about 4.5%; inactive means the rest.

SMILES	bovine MsrA act	ASAP1 GAP inh	MsrA inh	ARFGAP1 inhibitor	MsrA conf
COc1cc(N2CCOCC2)ccc1/C=C1\C(=O)NC(=O)N(Cc2ccc3c(c2)OCO3)C1=O	-5	-3	6.2*	22	2
CC(=O)c1ccc2c(c1)C1C(Cl)C(Sc3ccccc3[N+](=O)[O-])CC1C(c1ccccc1[N+](=O)[O-])N2 (stereo not given)	-3	0	5.5*	9	2
O=C1c2cccc3cccc(c23)C(=O)N1/N=C/c1c(O)n(-c2ccccc2)c(=O)[nH]c1=O	-3	1	5.1*	8	3
CC(=O)c1ccc2c(c1)C1C(Cl)C(Sc3ccccc3[N+](=O)[O-])CC1C(c1ccccc1)N2 (stereo not given)	-11	-7	0	5	x
COc1cc(N2CCOCC2)ccc1/C=C1\C(=O)NC(=O)N(Cc2cccs2)C1=O	-4	-3	6.4*	-17	3
